Assay results collected from several papers.
Lines come from different studies, so protocols differ. ≈ marks a conversion by molar mass, not a printed value.

Compound	tested on	assay	test system	setting	quantity	value
CC(C)(C)c1cc(NC(=O)Nc2ccc(-c3cn4c(n3)sc3cc(OCCN5CCOCC5)ccc34)cc2)no1	G-361	cell growth or viability		72 h	GI50	> 10000 nM
C[C@@H](O)[C@H]1C(=O)N2C(C(=O)O)=C(SCCN=CN)C[C@H]12	Acinetobacter baumannii	microbial growth, broth dilution	ATCC19606		MIC	1 µg/mL (≈ 3.34 µM)
Cc1n[nH]c2ccc3nc(-c4ccc(C(=O)NCCN(C)C)cc4)c4c(c3c12)CCCC4	G-361	cell growth or viability		72 h	GI50	3490 nM
O=C1Nc2ccccc2C1=Nc1ccccc1Br	B16	cell growth or viability, MTT		48 h	IC50	> 100000 nM
O=c1oc2c(O)c(O)cc3c(=O)oc4c(O)c(O)cc1c4c23	Streptococcus gordonii	microbial killing, broth dilution			MBC	400 µg/mL
CCCCCCC#Cc1cncc(-c2nnc(SCc3cc([N+](=O)[O-])cc([N+](=O)[O-])c3)n2CCCN)c1	Acinetobacter baumannii	microbial growth, broth dilution	ATCC17978		MIC	32 µg/mL (≈ 61.1 µM)
O=C1C(=Nc2ccccc2I)c2ccccc2N1Cc1ccc([N+](=O)[O-])cc1	B16	cell growth or viability, MTT		48 h	IC50	270 nM
CNC(C)C1CCC(N)C(OC2C(N)CC(N)C(OC3OCC(C)(O)C(NC)C3O)C2O)O1 (stereo not drawn)	Acinetobacter baumannii	microbial killing, broth dilution	ATCC19606	24 h	MBC	32 mM
O=C1C(=Nc2cccc(Cl)c2)c2ccccc2N1Cc1ccc([N+](=O)[O-])cc1	B16	cell growth or viability, MTT		48 h	IC50	550 nM
CO/N=C(\C(=O)N[C@@H]1C(=O)N2C(C(=O)O)=CCS[C@H]12)c1csc(N)n1	Acinetobacter baumannii	microbial growth, broth dilution	ATCCBAA1605		MIC	> 64 µg/mL
O=C1O[C@H]2[C@@H]3OC(=O)c4cc(O)c(O)c(O)c4-c4c(O)c(O)c5oc(=O)c6c(c(O)c(O)c7oc(=O)c4c5c76)-c4c(cc(O)c(O)c4O)C(=O)OC[C@H]3OC(O)[C@@H]2OC(=O)c2cc(O)c(O)c(O)c2-c2c1cc(O)c(O)c2O (mixture of isomers)	Streptococcus gordonii	microbial killing, broth dilution			MBC	400 µg/mL
O=C1C(=Nc2ccc(Cl)cc2)c2ccccc2N1Cc1cccc(Cl)c1	B16	cell growth or viability, MTT		48 h	IC50	1560 nM
O=C(O[C@@H]1O[C@@H]2COC(=O)c3cc(O)c(O)c(O)c3-c3c(cc(O)c(O)c3O)C(=O)O[C@H]([C@H]1O)[C@@H]2O)c1cc(O)c(O)c(O)c1	Streptococcus gordonii	microbial growth, broth dilution		24 h	MIC	100 µg/mL (≈ 158 µM)
O=C1C(=Nc2ccc(Cl)cc2)c2ccccc2N1Cc1ccc(Br)cc1	B16	cell growth or viability, MTT		48 h	IC50	14100 nM
CN(C)[C@@H]1C(O)=C(C(N)=O)C(=O)[C@@]2(O)C(O)=C3C(=O)c4c(O)cccc4[C@@](C)(O)[C@H]3C[C@@H]12	Acinetobacter baumannii	microbial growth, broth dilution	ATCCBAA1605		MIC	> 64 µg/mL
O=C1OC[C@H]2OC(O)[C@H](O)[C@@H](O)[C@@H]2OC(=O)c2cc(O)c(O)c(O)c2-c2c(O)c(O)c3oc(=O)c4c(c(O)c(O)c5oc(=O)c2c3c54)-c2c1cc(O)c(O)c2O (mixture of isomers)	Streptococcus gordonii	microbial growth, disc diffusion		500 µg/disc	inhibition zone	14 mm
C[C@H]1[C@H](NC(=O)/C(=N\OC(C)(C)C(=O)O)c2csc(N)n2)C(=O)N1S(=O)(=O)O	Acinetobacter baumannii	microbial growth, broth dilution	ATCC19606		MIC	16 µg/mL (≈ 36.7 µM)
Oc1cc(O)c2c(c1)O[C@H](c1cc(O)c(O)c(O)c1)[C@@H](O)C2	Streptococcus gordonii	microbial growth, broth dilution		24 h	MIC	25 µg/mL (≈ 81.6 µM)
